Test results published in ChEMBL document CHEMBL4825662 (J Med Chem, 2021).
Values after ≈ are worked out from the molar mass of the structure shown. Active and inactive are the calls of the source. The rule behind the calls is not given here.

Legend:
[1] = tested on: Human orthopneumovirus; experiment: Antiviral activity against Respiratory syncytial virus A Memphis 37b infected in human assessed as reduction in AUC of total symptom score at 200 to 350 mg administered twice daily administered for 5 days; assay type: functional, organism-based; details: dose 200-350 mg, time 5.0 day
Procedure, shortened: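 Phase 2a challenge study in healthy adults aged 18–45 with low serum RSV-specific antibodies, inoculated on day 0 with about 4 log10 PFU RSV-A Memphis 37b. After infection was confirmed, subjects were randomised to three equal groups: drug at 200 or 350 mg, or placebo, twice daily for 5 days. Read-out was AUC of total symptom score versus placebo.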

[2] = Half life in Beagle dog hepatocytes at 3 uM assessed per million cells measured up to 60 mins by LC-MS/MS analysis; assay type: ADME, cell-based, Canis lupus familiaris, Hepatocyte
[3] = Half life in Sprague-Dawley rat at 50 mg/kg, po measured after 0.02 to 24 hrs by UHPLC-TOF method; details: in vivo
[4] = Clearance in Sprague-Dawley rat at 50 mg/kg, po measured after 0.25 to 24 hrs by UHPLC-TOF method; assay type: ADME, organism-based; details: in vivo, time 0.25-24 hrs
[5] = Apparent permeability across apical to basolateral side in MDCK-MDR1 cells at 10 uM measured at 60 mins by LC-MS/MS analysis; assay type: ADME, cell-based, Canis lupus familiaris; details: dog, MDCK-MDR1
[6] = Thermodynamic solubility in PBS at 1 to 100 uM at pH 7.4 by HPLC-UV method; assay type: physicochemical; details: dose 1-100 µM, read-out: Therm_solubility
[7] = Cytotoxicity against African green monkey Vero cells by MTT assay; assay type: cell-based; details: chlorocebus sabaeus
Procedure, shortened: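 Viability was assessed by MTT after culture with compound at 0.01 nM to 100 μM, run in parallel with plaque reduction assays. Values are the average of at least two testing occasions.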

[8] = Intrinsic clearance in rat hepatocytes at 3 uM assessed per million cells measured up to 60 mins by LC-MS/MS analysis; assay type: ADME, cell-based, Hepatocyte; details: read-out: CLH
[9] = tested on: Salmonella typhimurium; experiment: Genotoxicity in Salmonella typhimurium by Ames test; assay type: functional, organism-based; details: Salmonella enterica subsp. enterica serovar Typhimurium
[10] = Oral bioavailability in CD1 mouse at 10 mg/kg measured after 0.03 to 24 hrs by UHPLC-TOF method; assay type: ADME, organism-based; details: in vivo, time 0.03-24 hrs
Procedure, shortened: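 Male CD-1 mice, acclimatized and individually housed, dosed IV and PO as amorphous-solid suspension. Terminal cardiac-puncture blood into heparinized tubes on wet ice, centrifuged at 4 °C within 15 min; plasma snap-frozen at −20 °C. IV arm sampled 2 min–24 h, oral arm 5 min–24 h. Plasma analysed by UHPLC-quadrupole-TOF MS.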

[11] = Intrinsic clearance in human hepatocytes at 3 uM assessed per million cells measured up to 60 mins by LC-MS/MS analysis; assay type: ADME, cell-based, Hepatocyte; details: read-out: CLH
[12] = tested on: Human orthopneumovirus; experiment: Antiviral activity against Respiratory syncytial virus A Memphis 37b infected in human assessed as reduction in mean AUC of viral load at 350 mg administered twice daily administered for 5 days by RT-qPCR analysis; assay type: functional; design: scale not given: the % may be the effect or the level left; details: time 5 day
Procedure, shortened: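 Healthy adult volunteers aged 18–45 with low serum pre-existing RSV-specific antibodies were challenged on day zero with about 4 log10 PFU of RSV-A Memphis 37b. Subjects were randomized into 3 equal groups: 200 mg, 350 mg or placebo twice daily for 5 days, begun after infection was confirmed. Viral load in nasal wash was measured by RT-qPCR or by cell-based infectivity assay, and AUC was compared with placebo.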

[13] = tested on: Respiratory syncytial virus; experiment: Antiviral activity against Respiratory syncytial virus infected in human airway epithelial cells assessed as reduction in RSV titer at 10 nM preincubated for 2 hrs followed by viral infection and measured after 7 day post infection by luminescence assay relative to control; assay type: functional, HAE
Procedure, shortened: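 Primary HAE cells were differentiated for 61 days on type IV collagen-coated trans-well inserts (n = 3 cultures). Compound at 10 nM was given basolaterally for 2 h before apical inoculation with 4 × 10⁵ pfu of luciferase-expressing recombinant RSV. Apical virus titer was read by luminescence on days 7 and 8 post-infection and compared with untreated controls. Data are mean SD.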

NCc1ccc2c(c1)nc(CN1C(=O)C3(CC3)c3ccc(F)cc31)n2CCCC(F)(F)F [SISUNATOVIR]
Activity [1]: Active
half-life at 3 µM [2]: 9.67 h
half-life [3]: 5.9 h
CL/F [4]: 164 mL/min/kg
Papp A→B at 1 h, 10 µM [5]: 0.5 ×10⁻⁶ cm/s
solubility thermodynamic [6]: 417 µM (≈ 186 µg/mL)
CC50 [7]: > 4 µM
hepatocyte CLint at 3 µM [8]: 14.8 µL/min/1e6 cells
Activity [9]: Not toxic
bioavailability [10]: 46.4%
hepatocyte CLint at 3 µM [11]: 6.58 µL/min/1e6 cells
Activity [12]: 63.05%
log(activity) [13]: 2.3
